Experimental findings from the EternaBench riboswitch data are described below.

In this series the test system is MS2 coat protein. Put plainly: apparent Kd, MS2 coat protein; higher = weaker binding; RNA-MaP array; FMN 200 µM where present. The gist of the method: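 Designs were transcribed by stalled E. coli RNA polymerase on Illumina sequencing-chip clusters. They were titrated with SNAP-549-labelled MS2 coat protein from 0.7 or 1.5 nM, doubling to 3 µM, in 100 mM Tris-HCl pH 7.5, 80 mM KCl, 4 mM MgCl2, BSA, DTT, yeast tRNA and Tween-20, without and then with constant ligand. The apparent Kd is the median of filtered per-cluster fits after normalisation of green signal to red-channel RNA signal and control-cluster median Fmax.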

[1] abbreviates: designed as: OFF switch for flavin mononucleotide, no ligand.
The mark [2] stands for this setting: ligand present: flavin mononucleotide, designed as: OFF switch for flavin mononucleotide.
[3] abbreviates: designed as: ON switch for flavin mononucleotide, no ligand.
[4] abbreviates: ligand present: flavin mononucleotide, designed as: ON switch for flavin mononucleotide.

On to “UGCAUGUAAGGAUAUGCACUGCGCGAGCCUGGCUCGCAAAGGCAGAAGGUACAUGAGGAUCACCCAUGUGAGAA”, for which the “apparent Kd” value runs as follows: under setting [1], 91.5 nM; under setting [2], 99.7 nM.
The matching figures for “AGAUGACAAAGUCAUCUCGCGCUGACAUGAGGAUCACCCAUGUAGGAUAUAUUACUCAAAGAGUAAUAGAAGGACAUGUGUCUU”: 29.9 nM and 72.2 nM.
Regarding “AAAUAGCGAGGAUAUACAUGAGGAUCACCCAUGUGGACUGAUGUCGCGUGAUUCAGUGGUAGAAGGUGCUCAAA”, the “apparent Kd” value reads like this: under setting [1], 45.4 nM; under setting [2], 76.3 nM.
As to “AGUAGAUCAGGAUAUACGUAAAUGGUAAUUAUGUAACUUUUACAUGAGGAUCACCCAUGUAGAAGGGAUCUACA”, the “apparent Kd” value was 17.5 nM under setting [1] and 18.1 nM under setting [2].
As to “UUAGUUACGGGAGGAUAUGUCACCCUGGGUCACAUGAGGAUCACCCAUGUGACAGAAGGCCCAAUUAUGGUGCCCAGGGCGCCU”, the “apparent Kd” value by setting is: under setting [1], 5.84 nM; under setting [2], 22.8 nM.
For the sequence “AAAAUAAGAACAGGAUAUGUGGGUUCGAAGAGCAAAACUCUCCACAUGAGGAUCACCCAUGUGCCACAGAAGGGUUCGGGUGAU”, the “apparent Kd” value under setting [3] was found to be 66.9 nM and the “apparent Kd” value under setting [4] was determined as 12.4 nM.
Take “AACUGUCUAAAGGAUAUGCUGGAUUAAUAUCUGGCAGAAGGUUGGACAUGAGGAUCACCCAUGUAAAUACUACC”: the “apparent Kd” value under setting [1] was 21.6 nM and the “apparent Kd” value under setting [2] is 70.1 nM.
Turning to “AAUAUGUUGCAGAAGGUUAUUUUUAUAACGUUCCUCUUGACAUGAGGAUCACCCAUGUAAUUGUUGAAGGAUAUGCAAUAUAUU”, the “apparent Kd” value is, setting by setting: under setting [1], 6.69 nM; under setting [2], 6.18 nM.
“UAUUCAUUCAGAGGAUAUUGUUUAUCUCUAUUUCAAGAAGGCUGAUUUUACUACUUACUUAUGAAACAUGAGGAUCACCCAUGU”: the “apparent Kd” value reads like this: under setting [3], 25.6 nM; under setting [4], 17.5 nM.
With “AGCAGACGAGGAUAUAAAUUUGAUAACAUGAGGAUCACCCAUGUGAUCGAUAGAUCAAAUUUAGAAGGCGUCUGCU”, the “apparent Kd” value runs as follows: under setting [1], 647 nM; under setting [2], 940 nM.
Turning to “CAUCCACGGUAGAAGGGACUAGGCACAUGAGGAUCACCCAUGUCCUUUCCCAACUUGUGCCGCGGUCAGGAUAUACCGGGUCGG”, the “apparent Kd” value is, setting by setting: under setting [1], 12.5 nM; under setting [2], 20 nM.
For “AGCUGGUGACAGCAUCCAUCAAAACAUGAGGAUCACCCAUGUAGAAGGCUGUACGGUUACCGUACAGAGGAUAUACAAUGAUGA”, in that order: 16.3 nM and 27.3 nM.
Consider “GUGAUAUUGUAAGGAUAUACUCUGUGAUGAAGAGUAGAAGGUACUUACAUGAGGAUCACCCAUGUUUAACGAGAUACUAAUCGU”, for which the “apparent Kd” value turned out to be 198 nM under setting [3] and 76.9 nM under setting [4].
For “UUUUACUAGUAAGGAUAUACUAGCGAUUAGCUUGUAGAAGGUACAGUCUUAUGUAUAACAUGUUAACAUGAGGAUCACCCAUGU”, in that order: 62.1 nM and 34.5 nM.
As for “AGAUGGCGAGGAUAUACAUGAGGAUCACCCAUGUGAAGAUAAAGAGUGAGGAAGAAAAGUAGAAGGCGCUGUCA”, the “apparent Kd” value runs as follows: under setting [1], 123 nM; under setting [2], 506 nM.
For “ACCCUGUCAGGAUAUCCUGCUGUGCGGCCUCUGUAUUCAAGGGAGAAGGGACAUGAGGAUCACCCAUGUAUGAG”, in that order: 40.6 nM and 47.5 nM.
As for “UUAUCUUGUCAAGGAUAUGUAGUAUUGAUCUGAAAACAUGAGGAUCACCCAUGUAUACGGUGGGAACAGAAGGUGAAUGUUGAA”, the “apparent Kd” value by setting is: under setting [1], 679 nM; under setting [2], 670 nM.
As to “GGUGUGUUAGGAUAUCGCGGCGGCGGCGUUUGUUGUUGUUGUGAGAAGGGACAUGAGGAUCACCCAUGUGCGCC”, the “apparent Kd” value under setting [1] turned out to be 24.4 nM and the “apparent Kd” value under setting [2] was found to be 27.2 nM.
“AGACGGAGCUGAGGAUAUAACAUGAGGAUCACCCAUGUAAGUCUCCAGGAAACUGGAGACAAUAGUUAGAAGGCAGCUCCGUCA”: the “apparent Kd” value was 13.6 nM under setting [1] and 22.3 nM under setting [2].
For the sequence “CCACGGUAUGUAGGAUAUGCAUAGCAUUGCUAAAAAGAAGGACAUGAGGAUCACCCAUGUAUGUAUUCCAUACUAAUCCCGUGC”, the “apparent Kd” value under setting [1] is 8.98 nM and the “apparent Kd” value under setting [2] was 8.06 nM.
With “CGAGUGAUAGGAUAUACACCUUUUCAGAACAUGUGGCUGUUACAUGAGGAUCACCCAUGUAGAAGGAUCAAGCG”, the “apparent Kd” value runs as follows: under setting [1], 65.8 nM; under setting [2], 66.3 nM.
As for “UUGGAGUACGUAGGAUAUGUAGGAUAUUCCUACAUGAGGAUCACCCAUGUUGACAUGGAGGAAGGACAGAAGGACGUGCUCCAU”, the “apparent Kd” value amounted to 435 nM under setting [3] and 241 nM under setting [4].
For “CGGUCGAUGUAAGGAUAUCGACUGGAUAACAGUCGAGAAGGUACAUGAGGAUCACCCAUGUAAACCUAUAAUAAAUAACGACCG”, the “apparent Kd” value came out at 11.2 nM under setting [1] and 14.6 nM under setting [2].
For “UGUCGGAGCAGAGGAUAUUACAUGAGGAUCACCCAUGUCUGAACCAAUAGCUGGAAACAGCAAUGUAAGAAGGCUGCUCCGACA”, in that order: 154 nM and 432 nM.
In the case of “UUUGUCUGUGUGAGGAUAUACUUGUUUGGGUUUUUGUAGAAGGCACAUGAGGAUCACCCAUGUAUUUUGUUGUG”, the “apparent Kd” value under setting [1] came out at 58.3 nM and the “apparent Kd” value under setting [2] came out at 75.5 nM.
For “AAGUCGACGGUGAGGAUAUUAGUUGAACGACAGAUUAAGAAGGUACAUGAGGAUCACCCAUGUGGGUAGUGUUG”, in that order: 96 nM and 98.6 nM.
For “AGCUGUGGCAGAGGAUAUACUUCAAUAAUCCAUUGCAAAUAGCGAUGGACAUGAGGAUCACCCAUGUAGAAGGCUGUCUCAGCA”, in that order: 19.9 nM and 46.2 nM.
For “GUGACGAUGUAAGGAUAUGCUGAGGAUAACUCAGCAGAAGGUACAUGAGGAUCACCCAUGUAAAUAAUAAGAAAUAAACGUCAC”, in that order: 16.6 nM and 24.1 nM.
“GGACAUCCCACAGGAUAUGCUGGACUUUGUCCAGCAGAAGGGUGAAACACAUGAGGAUCACCCAUGUGGAUGUCCAUAUUUAAU”: the “apparent Kd” value reads like this: under setting [3], 180 nM; under setting [4], 694 nM.
The matching figures for “UGUAUUAACGGAGGAUAUCGAUAUCAAACAUGAGGAUCACCCAUGUUGAGGAUCACCCAUGUCCAUGAGAAGGCCGGCGUACUC”: 41.8 nM and 32.9 nM.
Consider “UGGACCGAGCUAUCGGUUGACUCGAAGGAUAUGACAUGAGGAUCACCCAUGUGGGAUCUAAAUUGUCAGAAGGUUGGUUCUGGG”, for which the “apparent Kd” value runs as follows: under setting [1], 367 nM; under setting [2], 140 nM.
For “AGGGAGUUAGGAUAUGCUGCUCGUCACUUGCGUGAUGAGUAGCAGAAGGAACAUGAGGAUCACCCAUGUAAAGA”, in that order: 34.9 nM and 28.8 nM.
As to “GAGUGGAGGAAAGGAUAUACAAUGAUAAUCACAGUAGAAGGUUCUAACAUGAGGAUCACCCAUGUAGGACUAUACCAGAGAGGG”, the “apparent Kd” value under setting [3] turned out to be 13.1 nM and the “apparent Kd” value under setting [4] turned out to be 12.5 nM.
For the sequence “CCUCGACAUGAGGAUCACCCAUGUCAGGAUAUUGUGUCUCGGGUUUUUUACCGAUAGGCAAGAAGGGAUGUGUG”, the “apparent Kd” value is 23.4 nM under setting [1] and 31 nM under setting [2].
As for “AUUAUUGACGAAGGAUAUGGAUACAUGAGGAUCACCCAUGUAUAAUUUGUGAUCAUAUAUAUGAUCCAGAAGGUCGUUGUUUAU”, the “apparent Kd” value is 41 nM under setting [1] and 63.8 nM under setting [2].
For “CGGUUGCGAGGAUAUAUGACAUGUUGCGCCGGAACUCCGCCACAUGAGGAUCACCCAUGUAGAAGGCGCAACUU”, the “apparent Kd” value under setting [1] turned out to be 14.4 nM and the “apparent Kd” value under setting [2] is 15.3 nM.
